# Rows were chosen to be rich in hits. Some 1.7% of all compounds tested hit in one or more screens of this group.
# Neddylation inh – inhibitors of cullin neddylation, primary screen, biochemical, TR-FRET, uHTS, NAE and Ubc12. NEDD8-conjugating enzyme Ubc12 (Homo sapiens) + NEDD8-activating enzyme E1 regulatory …. inhibition, % at 25 µM. 360,000 tested, 0.58% active; in the data active = inhibition above about 36%
# Target sequence (P61081 whole entry, looked up): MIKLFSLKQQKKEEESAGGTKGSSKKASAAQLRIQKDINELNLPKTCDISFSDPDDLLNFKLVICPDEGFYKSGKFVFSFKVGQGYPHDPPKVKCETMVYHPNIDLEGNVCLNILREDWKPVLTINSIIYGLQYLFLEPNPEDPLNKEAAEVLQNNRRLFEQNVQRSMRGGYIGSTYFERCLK
# Target sequence (Q13564 whole entry, looked up): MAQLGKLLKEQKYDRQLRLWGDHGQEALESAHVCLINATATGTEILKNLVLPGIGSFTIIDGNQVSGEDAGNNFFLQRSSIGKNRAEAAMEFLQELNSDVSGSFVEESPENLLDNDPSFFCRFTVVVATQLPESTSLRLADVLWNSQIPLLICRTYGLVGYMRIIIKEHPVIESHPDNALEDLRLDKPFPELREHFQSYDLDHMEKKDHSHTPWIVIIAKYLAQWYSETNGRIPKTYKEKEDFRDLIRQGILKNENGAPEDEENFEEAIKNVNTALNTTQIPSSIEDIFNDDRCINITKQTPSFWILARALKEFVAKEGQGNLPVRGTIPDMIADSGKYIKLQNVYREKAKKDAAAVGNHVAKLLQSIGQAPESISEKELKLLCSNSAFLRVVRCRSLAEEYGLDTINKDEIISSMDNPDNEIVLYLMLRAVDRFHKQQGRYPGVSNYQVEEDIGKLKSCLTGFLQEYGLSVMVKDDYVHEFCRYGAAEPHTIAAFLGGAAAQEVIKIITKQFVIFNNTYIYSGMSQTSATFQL
# Arr AP2 block – inhibitors of beta-arrestin/AP2 binding, primary screen, biochemical, GPCR trafficking, flow cytometry | beta-arrestin 1 C-terminal peptide binding to AP2 beta2-adaptin appendage (human) | FITC-arrestin peptide / GST-AP2 beads; AP2 beta2 appendage carries R879A mutation | inhibition, % at 10 µM | 340,000 tested, 0.31% active | AID 504490, 2011;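 active = inhibition above a set limit, near 3 SD of compounds lacking own fluorescence, cut at about 54% in these data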
#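 Material – AP2 appendage R879A on GSH beads · Buffer or medium – PBS with 0.05% Tween 20 and 0.1% BSA · Probe or stimulus – fluorescein-tagged arrestin peptide at 50 nM final · Incubation – compound with beads 12 min RT, then probe 1 h RT · Detection – high-throughput flow cytometry of beads, ex 488, em 535 nm · Evaluation – percent response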
# Pemphigus Ab inh – inhibitors of pemphigus antibody binding to DSG3, primary screen, biochemical, bead-based, flow cytometry, scFv-GFP | DSG3-coupled beads, scFv-anti-DSG3-GFP binding; active compounds read low | binding (percent of control), % at 10 µM | 310,000 tested, 0.48% active | AID 588358, 2011;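 active = binding more than 3 SD below its plate's average and above zero; inconclusive = below that plate limit but binding exactly zero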;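 also: hits lower antibody fragment binding to DSG3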
# Efflux pump mplx – inhibitors of Candida efflux pumps in yeast, primary screen, S. cerevisiae, Nile Red, multiplex | 330,000 tested, 0.44% active | S. cerevisiae Candida pump triplex | inhibition, % at 10 µM;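 active = plate passing quality check with inhibition over a set limit, or well fluorescence over plate mean plus 4 SD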;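 also: Nile Red retained in pooled yeast measured as flow cytometry median fluorescence; higher means more Nile Red kept so more efflux inhibition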
# Neddyl inh conf – blockade of NEDD8 conjugation to cullin – biochemical, TR-FRET, single concentration, confirmation; 1,800 tested, 13% active; TR-FRET cullin neddylation biochemical assay; calls only at 25 µM; shares compounds with Neddylation inh; in the data active = inhibition above about 40%;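 also: neddylation substrate is the cullin 1 ring ligase complex with SKP2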
# Numbers stand for hits; . = inactive; ? = inconclusive; / = not tested or not shown; + = active, no number.
SMILES,Neddylation inh,Arr AP2 block,Pemphigus Ab inh,Efflux pump mplx,Neddyl inh conf
Cc1cccc(NC(=O)CNC(=O)Cc2ccc3c(c2)OCCO3)c1C,.,.,.,.,/
CCOC(=O)C1CCCN(c2nc3ccccc3nc2NS(=O)(=O)c2ccc(C)cc2)C1 (centres undefined),46.1,.,?,.,+
CN(/N=C/c1cccnc1)c1cnc2ccccc2n1,45.1,.,.,.,.
CC(=O)Nc1ccc(Nc2nnc(-c3ccc(C)c(S(=O)(=O)NCC4CCCO4)c3)c3ccccc23)cc1 (centres undefined),.,.,.,.,/
Cc1cc(C)c2c(NC(=O)CCl)nn(C)c2n1,40.3,.,.,.,.
O=C1N(Cc2cccc(Cl)c2)C[C@@H]2C[C@@H](c3ccc4nonc4c3)N3CCC[C@@]123,.,.,.,.,/
O=C(CSc1nnnn1-c1cccc(F)c1)Nc1nc2ccccc2s1,.,.,11,.,/
O=C1C=C(c2cc3ccccc3s2)C[C@@H](c2ccc3c(c2)OCO3)C1,.,.,.,.,/
Cc1cc(=O)oc2cc(NC(=O)CN3C(=O)NC(C)(c4ccccc4)C3=O)ccc12 (centres undefined),58,.,.,.,+
COc1ccc(/C=C/C(=O)NNC(=O)c2cc(C)oc2C)cc1,.,.,.,.,/
CC1C(=O)C(C)C(c2ccccc2F)NC1c1ccccc1F (centres undefined),.,.,.,.,/
Cc1ccc(C(=O)Nc2ccc3c(c2)C(=O)N(CC2CCCO2)C3=O)cc1 (centres undefined),60.8,.,/,.,/
Nc1c(C(=O)Nc2ccc3c(c2)OCCO3)nnn1Cc1ccc(Cl)cc1,.,.,.,.,/
Cc1ccc(S(=O)(=O)N2CCC(c3nc4c(nnn4Cc4ccccc4)c(=O)[nH]3)CC2)cc1,.,.,.,.,/
COc1ccc(C2CC(c3ccccc3)Nc3nc(NC(=O)c4ccco4)nn32)cc1 (centres undefined),40.0,.,.,.,.
Cc1c(-c2nc(-c3ccc(C(F)(F)F)cc3)no2)n(C)oc1=O,42,.,.,.,.
Cc1cccc(-n2c(=O)[nH]c3c(C(N)=O)nc(-c4ccccc4Cl)nc32)c1,.,.,.,.,/
CC(C)(C)c1ccccc1NC(=O)c1c(O)c2cccc3c2n(c1=O)CC3,/,/,/,.,/
COCCCNC(=O)C(C#N)c1nc2ccccc2nc1N1CCCC1 (centres undefined),/,.,.,.,/
Cc1ccc2c(c1)COc1c3ccc(C(=O)NCC4CC4)cc3nn1-2,46.5,.,.,.,+
Cc1cccc(S(=O)(=O)C(C#N)c2nc3ccccc3nc2N2CC(C)OC(C)C2)c1 (centres undefined),46.2,.,.,.,.
OCC1(Cc2ccc(F)cc2F)CCCN(CCCc2ccccc2)C1 (centres undefined),.,.,.,.,/
CN(C)c1ccc(C(=O)N2CCC2(C)C(=O)O)cc1 (centres undefined),.,/,/,/,/
COCCOC(=O)C(C#N)c1nc2ccccc2nc1N1CCCC1 (centres undefined),41,.,.,.,.
Cc1cccn2c(=O)c3cc(C(=O)N4CCCCC4C)sc3nc12 (centres undefined),50.6,.,.,.,+
SMILES,Neddylation inh,Arr AP2 block,Pemphigus Ab inh,Efflux pump mplx,Neddyl inh conf
O=C(NCCCN1CCCC1=O)c1c(O)nc2ccccn2c1=O,40.5,.,.,.,.
CC1(C(=O)NCc2ccc(Cl)c(Cl)c2)Oc2ccccc2NC1=O (centres undefined),.,.,/,.,/
Cc1cccc(NS(=O)(=O)c2ccccc2)n1,41.5,.,.,.,.
NC1=NC(=O)/C(=C/c2c(OS(=O)(=O)c3ccc(Cl)cc3)ccc3ccccc23)S1,41,.,.,.,.
Cc1ccc(S(=O)(=O)Nc2nc3ccccc3nc2NCC2CCCO2)cc1 (centres undefined),40.0,.,.,.,.
COC(=O)CSc1nc2c(cnn2-c2ccc(Cl)cc2)c(=O)[nH]1,.,.,.,.,/
CCOC(=O)c1sc2nccc(N(C)C)c2c1N=CNOCc1ccccc1,40.8,.,.,.,.
COc1c2ccccc2nc2ccccc12,/,.,.,.,/
Cc1ccc(Cn2c(=N)c(C(=O)NCCN3CCOCC3)cc3c(=O)n4ccccc4nc32)cc1,62.1,.,.,.,+
COc1ccc(OC)c(C(C(=O)NC2CCCCC2)N(C(=O)c2ccccn2)c2cccnc2)c1 (centres undefined),.,.,/,.,/
COc1ccc(OCC(=O)O/N=C(\N)c2ccc(OC)cc2)cc1,.,.,.,.,/
CCOc1cc(/C=C/c2nc3ccccc3s2)ccc1OCC(=O)N1CCOCC1,48,.,.,.,/
CCCOc1ccc(C(F)(F)F)cc1NC(=O)CN1C(=O)C(=O)N(CC)C1=O,.,.,/,.,/
c1ccc(CSc2ncn[nH]2)nc1,.,.,.,.,/
O=c1[nH]c2ccccc2nc1-c1ccccc1,50.3,.,.,.,+
C#CC[N+](C)(C)CCCCCCCCCC,.,.,.,.,/
c1ccc(-c2cc3c(-n4cccc4)ncnc3o2)cc1,38.0,.,.,.,.
Nc1c2c(=O)oc(-c3ccccc3)cc2nn1-c1ccccc1,50.0,.,.,.,+
Cc1cccc(NC(=O)C2CC(=O)OC23CCCCC3)c1 (centres undefined),.,.,.,.,/
Cc1cc(C)cc(OCCNC(=O)c2cc(S(=O)(=O)N3CCOCC3)ccc2F)c1,.,.,58,.,/
Cc1ccc(O)c(/C=N/NC(=O)CN2CCCC2)c1,46.2,.,.,.,.
Cc1ccc2nc(Cl)cc(=O)n2c1,43.5,.,/,/,.
CCOc1ccc2[nH]c(C)c(CN3CCOCC3)c(=O)c2c1,.,.,.,.,/
Cc1ccc([C@@H]2C[C@H]3[C@@H](CN2S(=O)(=O)c2ccc(C)cc2)C(=O)C[C@@H](c2ccccc2F)N3S(=O)(=O)c2ccc(C)cc2)cc1,.,/,/,/,/
CNC(=O)c1ccc(Nc2nnc(-c3ccc(C)c(S(=O)(=O)NCC4CCCO4)c3)c3ccccc23)cc1 (centres undefined),40.4,.,.,.,.
SMILES,Neddylation inh,Arr AP2 block,Pemphigus Ab inh,Efflux pump mplx,Neddyl inh conf
COc1cc(CN2C[C@@H](CO)O[C@@H](n3cnc4c(N5CCN(c6ccccc6)CC5)ncnc43)C2)cc(OC)c1OC,.,/,/,/,/
COCCNC(=O)C1(C)CCCN(Cc2ccc(OC)cc2)C1 (centres undefined),.,/,/,/,/
CCCc1cc(=O)oc2c(C)c3occ(C)c3cc12,40,.,.,.,.
CCOC(=O)C1=CC[C@@H](c2ccc(OC)cc2)N(S(=O)(=O)c2ccc(C)cc2)[C@H]1CC,.,/,/,/,/
Cc1ccc(-n2c3nc(=O)n(C)c(=O)c-3cc3ccccc32)cc1,61,.,.,.,.
COc1ccc(C(C)=O)cc1Cn1c(C)c(C(=O)NCc2ccc3c(c2)OCO3)sc1=O,.,/,/,/,/
CCC1CCCN1Cn1cnc2c([nH]c3ccccc32)c1=O (centres undefined),40.6,.,.,.,.
FC(F)(F)c1cccc(-c2ccn3ncnc3n2)c1,40.9,.,.,.,.
CC(C)CCNC(=O)CCn1nc(-c2ccc(Cl)cc2)ccc1=O,.,.,.,.,/
COc1ccc2c(c1)c(=O)oc1cc(OCC(=O)N3CCc4ccccc4C3)ccc12,.,.,.,.,/
CCN(CC)c1ccc(/C=N/NC(=O)Cc2ccc(OC)c(OC)c2)cc1,49.5,.,/,.,+
